The test system of experiment [1] is Candida albicans. Description: Antifungal activity against Candida albicans 44506 assessed as inhibition of U-14C-glucose incorporation into TCA precipitable material after 1 hr. The class given is functional, organism-based. The conditions noted are these: Candida albicans, 44506, 1 h. An outline of the steps: (§1)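 Candida grown overnight in YNBG to mid-log phase, washed with saline, and resuspended in YNB lacking the precursor under study. Compound preincubated 30 min at 37°. 14C-labelled acetate, adenine, glucose or leucine (per line) then added, with incorporation followed 60 min (linear). Stopped with ice-cold TCA, 5% final. IC50 is the concentration giving 50% inhibition versus control.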

The test system of experiment [2] is Candida albicans. Kind of experiment: Antifungal activity against Candida albicans 44506 assessed as inhibition of U-14C-adenine incorporation into TCA precipitable material after 1 hr. It counts as functional, organism-based. The conditions noted are these: Candida albicans, 44506, 1 h. In short, it runs like this:
as §1

Experiment [3] deals with Candida albicans. Description: Antifungal activity against Candida albicans 44506 assessed as inhibition of U-14C-acetate incorporation into TCA precipitable material after 1 hr. It counts as functional, organism-based. The conditions noted are these: Candida albicans, 44506, 1 h. An outline of the steps: as §1
The subject of experiment [4] is Candida albicans. Kind of experiment: Antifungal activity against Candida albicans 44506 assessed as inhibition of U-14C-leucine incorporation into TCA precipitable material after 1 hr. As to conditions: Candida albicans, 44506, 1 h. It counts as functional, organism-based. An outline of the steps: as §1
In experiment [5] the test system is Candida albicans. Kind of experiment: Antifungal activity against Candida albicans 44506 in Sabouraud dextrose broth after 18 to 24 hrs by twofold broth dilution method. It counts as functional. An outline of the steps: (§2)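 Inoculum 10^3 cells/ml, incubated 18–24 h at 37°. MIC read visually as the lowest concentration with complete growth inhibition. Average of triplicates.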
For orientation: In broth dilution the organism is exposed to a series of concentrations in liquid medium.

In experiment [6] the test system is Candida albicans. Kind of experiment: Antifungal activity against Candida albicans 44506 in RPMI-1640 medium after 18 to 24 hrs by twofold broth dilution method. The class given is functional. In short, it runs like this:
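Twofold broth microdilution in RPMI-1640 (pH 7.2, unbuffered), inoculum 10^3 cells/ml. Incubated 18–24 h at 37° under 5% CO2. MIC read visually as the lowest concentration giving complete growth inhibition. Average of triplicates.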

In experiment [7] the test system is Candida albicans. Description: Antifungal activity against Candida albicans 44506 in RPMI-1640 medium after 7 days in pH 5 buffer by agar dilution method. It counts as functional. As to conditions: Candida albicans, 44506, 168 h.
In the next experiment the test system is Pseudomonas aeruginosa. Description: Antibacterial activity against Pseudomonas aeruginosa 27853 after 18 to 24 hrs by twofold broth dilution method. It counts as functional, organism-based. An outline of the steps: (§3)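 Twofold serial dilutions in Mueller-Hinton broth supplemented with Mg2+ and Ca2+. Inoculum 10^3 cells/ml, with cell density counted by hemocytometer. Incubated 18–24 h at 37°. MIC is the lowest concentration giving complete visual inhibition of growth. Triplicate determinations, reported as the average.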

The subject of experiment [8] is Candida albicans. Kind of experiment: Antifungal activity against Candida albicans 44506 in RPMI-1640 medium after 24 to 48 hrs. It counts as functional. In short, it runs like this:
(§4)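 MFC taken from the broth MIC plates: wells resuspended, and 1 µl streaked onto Sabouraud dextrose agar (Candida) or Emmon's SDA (Cryptococcus). Scored after 24–48 h at 37°. MFC is the lowest concentration killing 99% of the inoculum. Average of triplicates.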

Experiment [9] concerns Candida albicans. Kind of experiment: Antifungal activity against Candida albicans 44506 in YNBG medium after 18 to 24 hrs by twofold broth dilution method. It counts as functional. An outline of the steps:
as §2

The next experiment concerns Bacillus subtilis. Kind of experiment: Antibacterial activity against Bacillus subtilis 6633 after 18 to 24 hrs by twofold broth dilution method. It counts as functional. In short, it runs like this: as §3
For experiment [10], the system named is Candida albicans. Kind of experiment: Antifungal activity against Candida albicans 44506 in YNBG medium after 7 days in pH 7 buffer by agar dilution method. The conditions noted are these: Candida albicans, 44506, 168 h. The class given is functional. For orientation: In agar dilution the substance is mixed into plates at graded concentrations.
The subject of experiment [11] is Scopulariopsis brevicaulis. Description: Antifungal activity against Scopulariopsis brevicaulis 36840 after 18 to 24 hrs by twofold broth dilution method. It counts as functional.
In experiment [12] the test system is Candida albicans. Description: Antifungal activity against Candida albicans 44506 in YNBG medium after 7 days in pH 6 buffer by agar dilution method. It counts as functional. The conditions noted are these: Candida albicans, 44506, 168 h.
The test system of experiment [13] is Cryptococcus neoformans. Kind of experiment: Antifungal activity against Cryptococcus neoformans 32045 after 24 to 48 hrs. The class given is functional. In short, it runs like this: as §4
The subject of experiment [14] is Candida albicans. Description: Antifungal activity against Candida albicans 44506 in RPMI-1640 medium after 7 days in pH 4 buffer by agar dilution method. The class given is functional. As to conditions: Candida albicans, 44506, 168 h.
Experiment [15] has as its system Candida albicans. Description: Antifungal activity against Candida albicans 44506 in RPMI-1640 medium after 7 days in pH 8 buffer by agar dilution method. The class given is functional. The conditions noted are these: Candida albicans, 44506, 168 h.
Experiment [16] concerns Candida albicans. Kind of experiment: Antifungal activity against Candida albicans 44506 in YNBG medium of pH 5.4 after 7 days by agar dilution method. It counts as functional. The conditions noted are these: Candida albicans, 44506, 168 h.
Another experiment relates to Trichosporon beigelii. Kind of experiment: Antifungal activity against Trichosporon beigelii 28592 after 18 to 24 hrs by twofold broth dilution method. The class given is functional.
Another experiment relates to Nannizzia gypsea. Description: Antifungal activity against Microsporum gypseum 42960 after 18 to 24 hrs by twofold broth dilution method. The class given is functional.
Experiment [17] relates to Candida albicans. Kind of experiment: Antifungal activity against Candida albicans 44506 in YNBG medium after 7 days in pH 5 buffer by agar dilution method. As to conditions: Candida albicans, 44506, 168 h. The class given is functional.
A further experiment has as its system Epidermophyton floccosum. Kind of experiment: Antifungal activity against Epidermophyton floccosum 25066 after 18 to 24 hrs by twofold broth dilution method. The class given is functional.
Experiment [18] relates to Candida albicans. Description: Antifungal activity against Candida albicans 44506 in RPMI-1640 medium after 7 days in pH 7 buffer by agar dilution method. It counts as functional. As to conditions: Candida albicans, 44506, 168 h.
The next experiment has as its system Escherichia coli. Kind of experiment: Antibacterial activity against Escherichia coli HBOI 001 after 18 to 24 hrs by twofold broth dilution method. The class given is functional, organism-based. In short, it runs like this: as §3
Experiment [19] deals with Cryptococcus neoformans. Description: Antifungal activity against Cryptococcus neoformans 32045 after 48 hrs by twofold broth dilution method. The class given is functional. As to conditions: Cryptococcus neoformans, 32045, 48 h. An outline of the steps:
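Broth microdilution with twofold compound dilutions and an inoculum of 10^3 cells/ml. Incubated 48 h at 37°. MIC is the visually read lowest concentration completely inhibiting growth. Triplicate average.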

Experiment [20] concerns Candida albicans. Kind of experiment: Antifungal activity against Candida albicans 44506 in YNBG medium after 7 days in pH 4 buffer by agar dilution method. The class given is functional. The conditions noted are these: Candida albicans, 44506, 168 h.
The subject of experiment [21] is Candida albicans. Description: Antifungal activity against Candida albicans 44506 in Sabouraud dextrose broth after 24 to 48 hrs. The class given is functional. An outline of the steps: as §4
Experiment [22] relates to Candida albicans. Kind of experiment: Antifungal activity against Candida albicans 44506 in RPMI-1640 medium of pH 7.2 after 7 days by agar dilution method. As to conditions: Candida albicans, 44506, 168 h. It counts as functional.
Experiment [23] deals with Trichophyton mentagrophytes. Kind of experiment: Antifungal activity against Trichophyton mentagrophytes 9533 after 18 to 24 hrs by twofold broth dilution method. It counts as functional.
Another experiment concerns Sporothrix schenckii. Description: Antifungal activity against Sporothrix schenckii 14284 after 18 to 24 hrs by twofold broth dilution method. It counts as functional.
In experiment [24] the test system is Candida albicans. Description: Antifungal activity against Candida albicans 44506 in YNBG medium after 7 days in pH 8 buffer by agar dilution method. The class given is functional. As to conditions: Candida albicans, 44506, 168 h.
In experiment [25] the test system is Candida albicans. Description: Antifungal activity against Candida albicans 44506 in RPMI-1640 medium after 7 days in pH 6 buffer by agar dilution method. It counts as functional. The conditions noted are these: Candida albicans, 44506, 168 h.

Five compounds from ChEMBL document CHEMBL1150059, “Antifungal activity of meridine, a natural product from the marine sponge Corticium sp” (J Nat Prod, 1992) can be followed below.

Converted amounts (≈) assume the structure as drawn. The source made the active and inactive calls. Some results are limits rather than exact numbers.

In general, IC50 refers to the concentration needed to halve the response being measured. In general, MIC refers to the least concentration at which growth counts as inhibited. A lower MIC goes with inhibition by little substance. The MFC is the smallest concentration meeting the test's criterion for killing the fungus.

With `CN(CC[C@H](N)CC(=O)N[C@H]1C=C[C@H](n2ccc(N)nc2=O)O[C@@H]1C(=O)O)C(=N)N` [BLASTICIDIN_S], the IC50 in the experiment on Candida albicans [1] was above 100 µg/mL; in the experiment on Candida albicans [2], above 100 µg/mL; in the experiment on Candida albicans [3], above 100 µg/mL; with Candida albicans [4] it was 6 µg/mL (≈ 14.2 µM).
Take `Nc1nc(=O)[nH]cc1F` [FLUCYTOSINE]: the IC50 in the experiment with Candida albicans [1] is above 100 µg/mL; in the experiment with Candida albicans [2], 6 µg/mL (≈ 46.5 µM); in the experiment with Candida albicans [3], above 100 µg/mL; with Candida albicans [4], above 100 µg/mL.
Regarding `CC(=O)N1CCN(c2ccc(OCC3COC(Cn4ccnc4)(c4ccc(Cl)cc4Cl)O3)cc2)CC1` (centres undefined) [KETOCONAZOLE], the values for the minimal inhibitory concentration (MIC) in the experiment on Candida albicans [5] and against Candida albicans [6] were 0.062 µg/mL (≈ 0.117 µM) and 0.008 µg/mL (≈ 0.0151 µM), respectively.
In the case of `O=C1c2nccc(O)c2-c2nc3ccccc3c3ccnc1c23` [MERIDINE], the MIC in the experiment on Candida albicans [7] was 0.62 µg/mL (≈ 2.07 µM); in the experiment with Candida albicans [9] it was 2.5 µg/mL (≈ 8.35 µM); with Bacillus subtilis, 3.1 µg/mL (≈ 10.4 µM); in the experiment with Candida albicans [10], 1.2 µg/mL (≈ 4.01 µM); in [11] it was above 25 µg/mL; against Candida albicans [12] it was 1.2 µg/mL (≈ 4.01 µM). Besides, the MIC against Candida albicans [14] is 0.62 µg/mL (≈ 2.07 µM); against Candida albicans [15] it was 0.31 µg/mL (≈ 1.04 µM); against Candida albicans [16] it was 2.5 µg/mL (≈ 8.35 µM); in the experiment with Trichosporon beigelii, above 25 µg/mL; with Candida albicans [5], 3.1 µg/mL (≈ 10.4 µM); in the experiment on Nannizzia gypsea, 25 µg/mL (≈ 83.5 µM). Besides, the MIC amounted to 2.5 µg/mL (≈ 8.35 µM) in the experiment on Candida albicans [17]; 1.6 µg/mL (≈ 5.35 µM) in the experiment with Epidermophyton floccosum; 0.31 µg/mL (≈ 1.04 µM) against Candida albicans [18]; 0.8 µg/mL (≈ 2.67 µM) against Cryptococcus neoformans [19]; 2.5 µg/mL (≈ 8.35 µM) in the experiment with Candida albicans [20]; 0.31 µg/mL (≈ 1.04 µM) in the experiment with Candida albicans [22]. For the same compound, the MIC in experiment [23] is 6.2 µg/mL (≈ 20.7 µM); in the experiment on Candida albicans [6], 0.2 µg/mL (≈ 0.668 µM); in the experiment on Sporothrix schenckii it was above 25 µg/mL; against Candida albicans [24] it was 1.2 µg/mL (≈ 4.01 µM); in the experiment on Candida albicans [25] it was 0.31 µg/mL (≈ 1.04 µM). Also, the result in the experiment with Pseudomonas aeruginosa and with Escherichia coli was inactive. Besides, the MFC against Candida albicans [8] is 0.2 µg/mL (≈ 0.668 µM); against Cryptococcus neoformans [13], 6.2 µg/mL (≈ 20.7 µM); against Candida albicans [21] it was 3.1 µg/mL (≈ 10.4 µM). The concentration for half-maximal inhibition (IC50) in the experiment with Candida albicans [1] is above 100 µg/mL; in the experiment on Candida albicans [2], 1 µg/mL (≈ 3.34 µM); in the experiment on Candida albicans [3] it was above 100 µg/mL; in the experiment on Candida albicans [4], 50 µg/mL (≈ 167 µM).
Consider `Clc1ccc(COC(Cn2ccnc2)c2ccc(Cl)cc2Cl)c(Cl)c1` (centres undefined) [MICONAZOLE], for which the MIC against Candida albicans [5] was 25 µg/mL (≈ 60.1 µM); in the experiment with Candida albicans [6], 0.03 µg/mL (≈ 0.0721 µM).
